Results pooled from the literature.
Each line is one published result; the experiments were not run side by side. In brackets after ≈: the same amount, converted by molar mass.

Structure (SMILES)	organism	test	system	setting	quantity	value
Cn1cnc2nc(NCc3ccc(Cl)c(Cl)c3)[nH]c(=O)c21	Bacteroides fragilis	microbial growth, agar dilution	–	48 h	MIC	> 32 µg/mL
Nc1ccn(C[C@@H](CO)OCP(=O)(O)O)c(=O)n1	Human alphaherpesvirus 1	cytopathic effect	HEL	–	EC50	2000 nM
O=C(NCc1ccc2c(c1)OCO2)c1ccc(Br)cc1F	Aspergillus brasiliensis	microbial growth	ATCC16404	72 h	MIC	> 200 µM
CCOC(=O)c1ccccc1S(=O)(=O)NC(=O)Nc1nc(Cl)cc(OC)n1	Lodderomyces parapsilosis	microbial growth, broth dilution	–	24 h	MIC50	1.1 µM
CC(C)[C@H](N)C(=O)OCCCCCn1cnc2nc(NCc3ccc(Cl)c(Cl)c3)[nH]c(=O)c21	Bacteroides fragilis	microbial growth, agar dilution	–	48 h	MIC	> 32 µg/mL
O=c1[nH]c(=O)n([C@H]2C[C@H](O)[C@@H](CO)O2)cc1/C=C/Br	Human alphaherpesvirus 1	cytopathic effect	HEL	–	EC50	2000 nM
CC[C@H](C)C[C@H](C)CCCCCCCCC(=O)N[C@H]1C[C@@H](O)[C@@H](NCCN)NC(=O)[C@@H]2[C@@H](O)CCN2C(=O)[C@H]([C@H](O)CCN)NC(=O)[C@H]([C@H](O)[C@@H](O)c2ccc(O)cc2)NC(=O)[C@@H]2C[C@@H](O)CN2C(=O)[C@H]([C@@H](C)O)NC1=O	Lodderomyces parapsilosis	microbial growth, broth dilution	ATCC22019	–	MIC	0.5 µg/mL
Nc1nc2c(ncn2COCCO)c(=O)[nH]1	Human alphaherpesvirus 1	cytopathic effect	HEL	–	EC50	200 nM
Cc1ncc([N+](=O)[O-])n1CCO	Bacteroides fragilis	microbial growth	–	–	MIC50	0.5 µg/mL
OC(Cn1cncn1)(Cn1cncn1)c1ccc(F)cc1F	Aspergillus niger	microbial killing	–	–	MFC	40 µM (≈ 12.3 µg/mL)
O=[N+]([O-])c1ccc(C2=[N+]([O-])c3ccccc3N3CCN=C23)cc1	Bacteroides fragilis	microbial growth	–	–	MIC50	≤ 0.06 µg/mL
CCCCCOc1ccc(-c2cc(-c3ccc(C(=O)N[C@H]4C[C@@H](O)[C@@H](O)NC(=O)[C@@H]5[C@@H](O)[C@@H](C)CN5C(=O)[C@H]([C@H](O)CC(N)=O)NC(=O)[C@H]([C@H](O)[C@@H](O)c5ccc(O)c(OS(=O)(=O)O)c5)NC(=O)[C@@H]5C[C@@H](O)CN5C(=O)[C@H]([C@@H](C)O)NC4=O)cc3)no2)cc1	Lodderomyces parapsilosis	microbial growth	–	–	MIC90	4 µg/mL (≈ 3.15 µM)
